Assay: Toxicity liver stage against HepG2, at 10uM
Format: cell-based
Set-up: test concentration 10 uM, cell line HepG2-A16-CD81EGFP
Details: human, HepG2-A16-CD81EGFP cells; read-out: INHIBITION
Summary of the method: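 Uninfected HepG2-A16-CD81EGFP cells, 3 × 10^3 per well, 1536-well, plated on prespotted compound at 10 μM final, parasite-free screening media added to match infected plates; puromycin 10 μM positive, DMSO 0.5% negative; run in parallel with 48 h PbLuc assay at 37 °C, 5% CO2; viability by CellTiter-Glo luminescence, normalized to controls.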

Structure (SMILES)	cytotoxicity at 10 µM [%]
O=C(C1CC1)N1C[C@@H](F)[C@@H](OCc2nc3ccccc3[nH]2)C1	-0.0342
c1ccc(-c2cc(CC3(NCc4ncc[nH]4)COC3)no2)cc1	2.05
CC(=O)N1CCC(NC[C@H]2Cn3c(-c4ccccc4)cnc3CO2)CC1	-5.04
Cc1ccc(CN2CC(O)CN(C(=O)C3CC3)CC2=O)cc1 (stereo not drawn)	-2.12
O=c1c(S(=O)(=O)N2CCCC2)cccn1Cc1c(F)cccc1Cl	0.814
CCCC(=O)NCC(Cc1cccc(F)c1)N1CCCC1=O (stereo not drawn)	-2.91
COc1ccc(Cl)cc1NC(=O)N1CCc2nc(NC(C)=O)sc2C1	12.1
CN(C)CCN1C[C@@H]2CN(C(=O)C3CC=CC3)C[C@@H]2C1=O	-1.34
CC(C)N(C)Cc1n[nH]c2c1CCN(C(=O)c1cc[nH]n1)C2	-134
CC(C)c1ccc(-n2nnc(C(=O)O)c2-c2ccccn2)cc1	9.18
Cn1c(=O)[nH]c(=O)c2c1nc1n2CC(c2ccc(Cl)cc2)O1 (stereo not drawn)	-176
Cc1ccc(F)c(-n2nnc(C(=O)O)c2-c2ccncc2)c1	-4.89
Cc1nn(C)c2c(=O)n(Cc3ccc(C#N)cc3)nnc12	3.12
COCCNc1cc(C(=O)N2CCOCC2)nc(C)n1	0.598
Cc1noc(C)c1-c1cccc(C2CCN(CC(=O)N(C)C)CC2)n1	6.33
CCOCCCNc1ncc(-c2cccc(F)c2)c(-c2nccn2C)n1	12.5
Cc1nc(C)n(CC(=O)N2CCCC(c3nc(C)n4c(C)csc34)C2)n1 (stereo not drawn)	2.08
NCCCC(=O)NCC1(O)CCN(c2ccnc3cccnc23)C1 (stereo not drawn)	1.58
NC1(CN2CCOCC2)CCCCC1	1.72
N#Cc1cn(C2CC2)c(=O)n(Cc2ncc(-c3cccs3)o2)c1=O	14.8
COC(=O)COc1c(F)cc(Br)cc1C(C)=O	2.63

Structure (SMILES)	cytotoxicity at 10 µM [%]
CCCn1nc(C(=O)N(C)Cc2nnc3n2CCC3)ccc1=O	1.77
N#Cc1cccc(S(=O)(=O)NC2CCN(CC(F)(F)F)C2)c1 (stereo not drawn)	-1.03
CC1CN(C)CCN1C(=O)c1cccn1Cc1ccncc1 (stereo not drawn)	-5.53
CCOC(=O)C(C)NC(=O)CCSc1ccc(F)cc1 (stereo not drawn)	9.13
Cc1csc(CN(CC2CCCO2)C(=O)c2occc2C)n1 (stereo not drawn)	0.489
NC(=O)CN(CC(=O)NCc1cc(F)cc(F)c1)C1CCCC1	-8.58
CCc1nc(C2CCCN(C(=O)C3=NN(CC)C(=O)CC3)C2)no1 (stereo not drawn)	-9.28
CC(Nc1cccc2c1OCCO2)C(=O)Nc1cccc(C#N)c1 (stereo not drawn)	4.7
Cn1cc(CC2CC(=O)N(Cc3ccc(Cl)cc3)C2=O)cn1 (stereo not drawn)	-0.276
CN(C1CCN(c2ccccn2)CC1)S(=O)(=O)c1ccc(F)cc1	11.2
CN1CCN(CC(NCc2ccc(F)c(F)c2)c2ccccc2)CC1 (stereo not drawn)	-10
C[S+]([O-])c1nncn1CC(=O)c1cccc(C(F)(F)F)c1 (stereo not drawn)	-0.661
NCC1(c2cccc(C(F)(F)F)c2)CCCCC1	-8.66
CCn1nc2c(cc1=O)CN(Cc1nc3ccccc3o1)CC2	-8.9
Cn1ccnc1CNC(=O)N(CCCO)C1CCc2ccccc21 (stereo not drawn)	-11.6
CN(Cc1cnn(C)c1)C(=O)NC1CCCC1	7.43
Cc1nccc(CNC(=O)Nc2cc(C(F)(F)F)c[nH]c2=O)n1	-1.16
O=C(c1[nH]nc(C2CC2)c1Cl)N1CCN(C2CC2)CC1	-5.58
CC(C)CC(=O)Nc1cc(C(=O)N(C)C(C)C)ccc1Cl	-7.62
CC(c1cccnc1)N1CCN(CCc2ccccn2)CC1 (stereo not drawn)	-6.18
CCN(CCNCc1cccc(C#N)c1)C1CC1	-11.3

Structure (SMILES)	cytotoxicity at 10 µM [%]
COc1ccc(C(NCc2cccc(C#N)c2)C2CC2)cc1 (stereo not drawn)	15.9
CN(C)C(=O)c1ccc(NCCNc2ccc3ccccc3n2)nc1	4.63
c1nc(CSc2nnc(C3CC3)s2)cs1	-5.54
COc1ccc(CNc2nncs2)cc1F	-4.23
CCN(C(=O)CCc1ccc2c(c1)OCO2)C1CC(=O)NC1=O (stereo not drawn)	-3.88
Cc1cc(NC(=O)C(C)N2CCN(c3ccccc3F)CC2)no1 (stereo not drawn)	2.83
COc1cc2ccn(CCCO)c(=O)c2cc1F	-7.91
CC(NC(=O)N1CCC[C@H]1CO)c1noc(-c2ccccc2)n1 (stereo partly drawn)	-6.67
Cc1oc(C(=O)O)cc1S(=O)(=O)Nc1c(F)cccc1-n1cccn1	-3.45
COc1ccnc(N2CCN(C(=O)c3csc(C(C)C)n3)CC2)n1	-1.82
CC1=N[C@@]2(CC[C@@H]3CN(S(=O)(=O)N(C)C)C[C@@H]32)C(=O)N1CC(C)C	3.16
CC(C)N[C@@H]1CC[C@@H]1NC(=O)c1ccccc1OC(F)(F)C(F)F	1.77
Cc1cc(C2CCCN2Cc2ccc(C(=O)Nc3nccs3)cc2)on1 (stereo not drawn)	-6.03
COCC(O)CNC(=O)c1cc(COc2ccc3c(c2)CCCC3)on1 (stereo not drawn)	-147
CC(C)(C)C(=O)N1CCCC1c1ccc(C(=O)N2CCOCC2)s1 (stereo not drawn)	-145
CC[C@H](C)[C@@H](CO)NC(C)Cc1ccc(F)cc1 (stereo partly drawn)	-6.27
CC(C)c1nccc(CN2CCCC(O)(CN(C)C)C2)n1 (stereo not drawn)	2.89
Cc1nnsc1CN1CCCC1c1nc(-c2ccccc2)no1 (stereo not drawn)	-45.8
Cc1cccnc1CN(C)C(C(=O)O)c1ccc(-c2ccn[nH]2)cc1 (stereo not drawn)	12.2
COc1cccc(CC2CN(C(=O)c3ccnn3C)CCO2)c1 (stereo not drawn)	0.769
Cc1ccn(-c2cncc(C(N)=O)c2)n1	0.0642

Structure (SMILES)	cytotoxicity at 10 µM [%]
CC(C)c1ncc(CN2C[C@@H](CN3CCCN(C)CC3)[C@@H](CO)C2)cn1	-9.77
Cc1c(CN2CCCC(C(=O)c3ccccc3)C2)cc(C#N)n1C (stereo not drawn)	-6.63
Cc1nnnn1CCC(=O)N1CCC2(CCC(=O)N(CC3CC3)C2)CC1	4.17
CCN1CCC(N2CCN(C)C3(CCC(=O)N(CCOC)CC3)C2)CC1 (stereo not drawn)	-0.724
Cc1ccnc(CC(C)N(C)Cc2ccc3c(c2)OCCO3)c1 (stereo not drawn)	-4.24
COc1c(CNCc2ccc(N3CCCC3)nc2)c(C(C)C)nn1C	-11.5
CSCC(=O)NS(=O)(=O)c1ccc2c(c1)OCCO2	-9.69
Cc1nc(C)n(CC2CCCN2Cc2nc(-c3ccoc3)no2)n1 (stereo not drawn)	-8.48
CCOc1cc(C)nc(N2CCN(C(=O)CC)CC2)n1	-6.68
COCCCN(C)C1CCCN(Cc2noc(C)n2)C1 (stereo not drawn)	-8.06
CC(C)COCC(NC(=O)c1ccccn1)c1ccco1 (stereo not drawn)	-7.52
Cc1cnn(CC2CCCN2CC(=O)Nc2nc(C)cs2)c1 (stereo not drawn)	-6.26
Cc1c(NC(=O)CN2CCN(C3CCCC3)C(=O)C2)cnn1C	5.25
Cn1nc(CN2CCOCC2)c2c1CN(Cc1ccsc1)C2	-145
CN1CCN(C)C(c2nnc3ccc(C(=O)N4CCOCC4)cn23)C1 (stereo not drawn)	-130
O=C(c1cnccn1)N1CCCC2(CCN(Cc3ccc(F)cc3)C2)C1 (stereo not drawn)	-153
Cn1cc(C[C@H]2[C@H](N3CCOCC3)CCN2c2ncc(F)cn2)cn1	7.23
CN(C)C(=O)CN1CCCC12CCCN(c1ncc(F)cn1)C2 (stereo not drawn)	-2.51
Cc1nc(N2CCCC2)nc2c1CCN(Cc1ccoc1)CC2	-134
Cc1nc(CN2C(=O)COC3(CCN(C)CC3)C2C)cs1 (stereo not drawn)	-128
